This note sets out measurements from ChEMBL document CHEMBL1149132, “Structure-activity study of the ORL1 antagonist Ac-Arg-D-Cha-Qaa-D-Arg-D-p-ClPhe-NH2” (J Med Chem, 2004).

pKi: −log10 of the molar value. Where only a bound is given, the exact number is not on record here.

Format in all cases: cell-based
Assay [1] concerns the target Kappa-type opioid receptor (Homo sapiens, UniProt P41145). The assay is described as follows: Binding affinity against human Opioid receptor kappa 1 (hKOR) was determined using [3H]diprenorphine in vitro in CHO cells. The procedure, abridged:
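Competition binding with [3H]diprenorphine on membrane homogenates of CHO cells stably expressing recombinant human KOR. Ki reported as mean ± SEM of two or more separate experiments, each run in duplicate.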

Assay [2] has as its target Delta-type opioid receptor (Homo sapiens, UniProt P41143). The assay is described as follows: Binding affinity against human opioid receptor delta 1 was determined using [3H]diprenorphine in vitro transfected to COS-1 cells. In short, it runs like this: (§1)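 Competition binding with [3H]diprenorphine on membrane homogenates of COS-1 cells transiently transfected with human MOR or human DOR. Ki given as mean ± SEM from two or more separate experiments done in duplicate.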

In the next assay the target is Nociceptin receptor (Homo sapiens, UniProt P41146). The assay is described as follows: Binding affinity against human opioid receptor like 1 (hORL) was determined using [leucyl-3H]nociceptin in vitro in CHO cells. The procedure, abridged:
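Displacement of [leucyl-3H]nociceptin from membrane homogenates of CHO cells stably expressing recombinant human ORL1. Ki values are means ± SEM of two or more independent experiments, each in duplicate.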

The target of the next assay is Mu-type opioid receptor (Homo sapiens, UniProt P35372). The assay is described as follows: Binding affinity against human Opioid receptor mu 1 (hMOR) was determined using [3H]diprenorphine in vitro transfected to COS-1 cells. In short, it runs like this:
as §1

Sequence of Mu-type opioid receptor (P35372 whole entry): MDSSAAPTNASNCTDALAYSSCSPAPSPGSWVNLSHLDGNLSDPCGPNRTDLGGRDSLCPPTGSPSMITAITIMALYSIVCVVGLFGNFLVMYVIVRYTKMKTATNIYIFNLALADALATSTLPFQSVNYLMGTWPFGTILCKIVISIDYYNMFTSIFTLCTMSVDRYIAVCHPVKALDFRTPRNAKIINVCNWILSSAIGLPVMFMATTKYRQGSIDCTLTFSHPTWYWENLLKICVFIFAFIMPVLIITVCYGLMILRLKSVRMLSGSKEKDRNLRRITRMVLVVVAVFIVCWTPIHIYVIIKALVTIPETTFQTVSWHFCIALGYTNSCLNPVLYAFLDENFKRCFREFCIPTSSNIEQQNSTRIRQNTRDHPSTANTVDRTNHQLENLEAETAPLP
Sequence of Nociceptin receptor (P41146 whole entry): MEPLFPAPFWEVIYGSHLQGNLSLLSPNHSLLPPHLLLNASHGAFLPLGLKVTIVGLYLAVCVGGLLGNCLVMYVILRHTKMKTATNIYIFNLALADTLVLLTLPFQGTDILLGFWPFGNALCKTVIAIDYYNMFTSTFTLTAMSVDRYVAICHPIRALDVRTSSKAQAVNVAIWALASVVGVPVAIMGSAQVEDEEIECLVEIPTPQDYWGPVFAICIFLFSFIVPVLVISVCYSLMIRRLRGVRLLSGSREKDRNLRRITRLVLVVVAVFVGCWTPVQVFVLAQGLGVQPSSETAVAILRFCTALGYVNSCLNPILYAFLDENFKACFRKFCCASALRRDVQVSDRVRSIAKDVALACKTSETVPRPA
Sequence of Kappa-type opioid receptor (P41145 whole entry): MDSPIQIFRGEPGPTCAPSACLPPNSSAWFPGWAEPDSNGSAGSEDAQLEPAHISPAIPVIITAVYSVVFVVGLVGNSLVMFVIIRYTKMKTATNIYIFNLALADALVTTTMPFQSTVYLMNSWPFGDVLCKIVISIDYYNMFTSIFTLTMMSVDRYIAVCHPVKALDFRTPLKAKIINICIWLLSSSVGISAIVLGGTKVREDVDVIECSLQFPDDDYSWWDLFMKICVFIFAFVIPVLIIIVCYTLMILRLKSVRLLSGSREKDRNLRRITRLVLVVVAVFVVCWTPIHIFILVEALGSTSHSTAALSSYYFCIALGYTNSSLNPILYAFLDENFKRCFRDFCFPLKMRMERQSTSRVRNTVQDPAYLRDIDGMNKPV
Sequence of Delta-type opioid receptor (P41143 whole entry): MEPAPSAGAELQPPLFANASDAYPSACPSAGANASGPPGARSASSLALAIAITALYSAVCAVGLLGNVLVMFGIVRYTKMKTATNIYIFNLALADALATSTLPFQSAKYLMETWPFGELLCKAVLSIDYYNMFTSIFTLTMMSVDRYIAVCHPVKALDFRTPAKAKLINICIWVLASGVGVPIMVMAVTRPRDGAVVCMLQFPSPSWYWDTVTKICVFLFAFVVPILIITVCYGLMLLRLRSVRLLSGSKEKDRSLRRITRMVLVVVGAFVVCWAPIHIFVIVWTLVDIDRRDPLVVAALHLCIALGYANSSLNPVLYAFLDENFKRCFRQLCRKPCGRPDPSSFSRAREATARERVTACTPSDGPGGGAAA

For `CC(=O)N[C@@H](CCCN=C(N)N)C(=O)N[C@H](CC1CCCCC1)C(=O)N[C@H]1CC[C@H]2CCC[C@@H](C(=O)N[C@H](CCCNC(N)=O)C(N)=O)N2C1=O`, the pKi (in assay [1]; in assay [2]; at Nociceptin receptor; at Mu-type opioid receptor) was below 5.30 each time.

In the case of `CC(=O)N[C@@H](CCCN=C(N)N)C(=O)N[C@H](CC1CCCCC1)C(=O)N[C@H]1CC[C@H]2CCC[C@@H](C(=O)N[C@H](CCCNC(N)=O)C(=O)N[C@H](Cc3ccc(Cl)cc3)C(N)=O)N2C1=O`, the pKi (in assay [1]; in assay [2]; on Nociceptin receptor; at Mu-type opioid receptor) was below 5.30 each time.

On to `CC(=O)N[C@@H](CCCNC(N)=O)C(=O)N[C@H](CC1CCCCC1)C(=O)N[C@H]1CC[C@H]2CCC[C@@H](C(=O)N[C@H](CCCN=C(N)N)C(=O)N[C@H](Cc3ccc(Cl)cc3)C(N)=O)N2C1=O`, for which the pKi in assay [1] is 5.37; in assay [2], below 5.30; at Nociceptin receptor, 7.14; on Mu-type opioid receptor, 5.59.

Take `CC(=O)N[C@@H](CCCN=C(N)N)C(=O)N[C@H](CC1CCCCC1)C(=O)N[C@H]1CC[C@@H]2SC[C@@H](C(=O)N[C@H](CCCN=C(N)N)C(=O)NC(Cc3ccc(Cl)cc3)C(N)=O)N2C1=O` (stereo not given in full): the pKi in assay [1] was 7.11; in assay [2], 6.65; at Nociceptin receptor, 7.47; on Mu-type opioid receptor, 7.28.

Turning to `CC(=O)N[C@@H](CCCN=C(N)N)C(=O)N[C@H](CC1CCCCC1)C(=O)N[C@H]1CC[C@H]2CCC[C@@H](C(=O)N[C@H](CCCN=C(N)N)C(=O)N[C@H](Cc3ccc(Cl)cc3)C(N)=O)N2C1=O`, the pKi was 6.98 in assay [1], below 5.30 in assay [2], 7.57 at Nociceptin receptor and 7.05 at Mu-type opioid receptor.
